Source: ChEMBL document CHEMBL4673243, “Discovery of 9-Cyclopropylethynyl-2-((S)-1-[1,4]dioxan-2-ylmethoxy)-6,7-dihydropyrimido[6,1-a]isoquinolin-4-one (GLPG1205), a Unique GPR84 Negative Allosteric Modulator Undergoing Evaluation in a Phase II Clinical Trial” (J Med Chem, 2020)
In brackets after ≈: the same amount, converted by molar mass.

How the values were obtained:
[1] = Plasma protein binding in mouse at 5 uM measured after 4 hrs by LC-MS/MS analysis
[2] = in vitro; details: mouse, liver microsomes
[3] = in vitro; details: human, cryopreserved hepatocytes
[4] = in vitro; details: mouse, cryopreserved hepatocytes
[5] = in vitro; details: human, liver microsomes
[6] = in vitro; details: rat, liver microsomes
[7] = Plasma protein binding in human at 5 uM measured after 4 hrs by LC-MS/MS analysis
[8] = Plasma protein binding in rat at 5 uM measured after 4 hrs by LC-MS/MS analysis
[9] = physchem; details: aqueous solution with 2% DMSO, pH 7.4
[10] = target: 3',5'-cyclic-AMP phosphodiesterase 4A (Homo sapiens, UniProt P27815); test: Inhibition of recombinant human PDE4A overexpressed in HEK293 cells assessed as reduction in cAMP hydrolysis by HTRF based immunoassay; assay type: cell-based
3',5'-cyclic-AMP phosphodiesterase 4A, sequence (P27815 whole entry): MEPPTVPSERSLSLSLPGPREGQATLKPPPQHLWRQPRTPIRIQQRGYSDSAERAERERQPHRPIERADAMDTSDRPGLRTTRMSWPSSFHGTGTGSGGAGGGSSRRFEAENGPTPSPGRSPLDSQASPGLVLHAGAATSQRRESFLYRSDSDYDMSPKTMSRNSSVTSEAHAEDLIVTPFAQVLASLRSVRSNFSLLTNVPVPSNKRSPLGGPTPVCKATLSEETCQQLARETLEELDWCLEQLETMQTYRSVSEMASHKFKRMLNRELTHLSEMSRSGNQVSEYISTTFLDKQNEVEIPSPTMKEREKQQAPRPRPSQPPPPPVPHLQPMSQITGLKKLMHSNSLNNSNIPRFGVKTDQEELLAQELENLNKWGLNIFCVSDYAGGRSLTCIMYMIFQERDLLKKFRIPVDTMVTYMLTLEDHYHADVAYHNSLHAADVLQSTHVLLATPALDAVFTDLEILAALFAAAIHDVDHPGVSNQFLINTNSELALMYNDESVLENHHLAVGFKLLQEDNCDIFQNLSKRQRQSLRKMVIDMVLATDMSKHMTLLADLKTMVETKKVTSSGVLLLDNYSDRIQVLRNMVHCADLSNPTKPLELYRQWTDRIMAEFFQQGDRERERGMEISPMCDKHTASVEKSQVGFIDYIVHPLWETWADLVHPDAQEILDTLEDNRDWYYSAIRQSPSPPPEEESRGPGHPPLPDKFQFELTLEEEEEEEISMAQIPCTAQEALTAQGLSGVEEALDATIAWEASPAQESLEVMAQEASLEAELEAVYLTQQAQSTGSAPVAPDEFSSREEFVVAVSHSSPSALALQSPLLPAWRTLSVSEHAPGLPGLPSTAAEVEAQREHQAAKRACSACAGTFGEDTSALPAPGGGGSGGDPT
Summary of the method: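 Human PDE4A from lysate of HEK293 cells overexpressing the enzyme hydrolyses cAMP; remaining cAMP measured by HTRF competitive immunoassay (d2-labelled cAMP vs cryptate anti-cAMP antibody), signal inversely proportional to cAMP; IC50 determined.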

[11] = Inhibition of embelin-induced migration of human neutrophils preincubated for 30 mins followed by embelin addition and measured after 1 hr by ATPlite luminescence assay; details: Neutrophil
[12] = in vivo; details: male, Sprague-Dawley, rat, po, 5 mg/kg
[13] = in vivo; details: male, Sprague-Dawley, rat, po, 5 mg/kg; remark: listed apart in the source
[14] = in vivo; details: male, Sprague-Dawley, rat, po, 5 mg/kg; remark: listed apart in the source

| CLint scaled at 0.5 h, 1 µM [2] [mL/min/kg] | solubility [9] [µg/mL] | IC50 ([10]; read-out: IC50) [nM] | Structure (SMILES) | also measured |
| --- | --- | --- | --- | --- |
| 360 | – | – | COc1ccc2c(c1)CCn1c-2cc(OC[C@H]2COc3ncccc3O2)nc1=O | fraction unbound at 4 h, 5 µM [1]: 0.087; CLint scaled at 1 µM [3]: 13.3 mL/min/kg; CLint scaled at 1 µM [4]: 182 mL/min/kg; CLint scaled at 0.5 h, 1 µM [5]: 35 mL/min/kg; CLint scaled at 0.5 h, 1 µM [6]: 152 mL/min/kg; fraction unbound at 4 h, 5 µM [7]: 0.027; fraction unbound at 4 h, 5 µM [8]: 0.021 |
| – | 26 (≈ 65.9 µM) | 2110 | COc1cc2c(cc1OC)-c1cc(OCCOc3ccccc3)nc(=O)n1CC2 | IC50 [11]: 128 nM |
| 487 | – | > 10000 | COc1ccc2c(c1)CCn1c-2cc(OCc2ncccc2F)nc1=O | – |
| – | – | > 10000 | COc1ccc2c(c1)CCn1c-2cc(OCCOc2ccccc2)nc1=O | – |
| 175 | 72 (≈ 201 µM) | 2170 | COc1cc2c(cc1OC)-c1cc(OCC3CCCO3)nc(=O)n1CC2 (stereo unspecified) | – |
| – | – | 1090 | COc1cc2c(cc1OC)-c1cc(OCc3ncccc3F)nc(=O)n1CC2 | – |
| – | 18 (≈ 45.5 µM) | 586 | COc1cc2c(cc1OC)-c1cc(OCCOc3ccccn3)nc(=O)n1CC2 | – |
| 1970 | – | > 10000 | COc1ccc2c(c1)-c1cc(OCc3ccccc3F)nc(=O)n1CC2 | – |
| 1490 | – | > 10000 | COc1ccc2c(c1)CCn1c-2cc(OCc2ccccc2F)nc1=O | – |
| – | – | > 10000 | O=c1nc(OCc2ccccc2F)cc2n1CCc1ccccc1-2 | – |
| 670 | 26 (≈ 68 µM) | 372 | COc1cc2c(cc1OC)-c1cc(OCc3ccccc3F)nc(=O)n1CC2 | – |
| 162 | – | – | O=c1nc(OCC2COCCO2)cc2n1CCc1cc(C#CC3CC3)ccc1-2 (racemic) | CLint scaled at 0.5 h, 1 µM [5]: 36.7 mL/min/kg; CLint scaled at 0.5 h, 1 µM [6]: 23.3 mL/min/kg; IC50 ([10]; hek293): Not Active; Tmax [12]: 1.7 h; AUC(0-inf) at 24 h [13]: 10200 ng·h/mL; Cmax at 1.7 h [14]: 2420 ng/mL; IC50 [11]: 17 nM |
